# Results pooled from the literature.
# Protocols differ between the studies behind these lines. pIC50: −log10 of the molar value.
SMILES,tested on,test,test system,conditions,endpoint,value
O=C(CCc1ccccc1)Nc1ncccn1,Candida albicans,microbial growth,,48 h,MIC80,> 100 µM
OC(Cn1cncn1)(Cn1cncn1)c1ccc(F)cc1F,Candida albicans,"microbial killing, broth dilution",SP3903,48 h,MFC,> 64 µM
Cc1cnc(NC(=O)/C=C/c2cccs2)nc1,Candida albicans,microbial growth,,48 h,MIC80,25 µM
N.N.[Cl][Pt][Cl],CCD 19Lu,"cell growth or viability, MTT",,72 h,pIC50,4.25
O=c1ccc2nc3ccc(OCc4ccc([N+](=O)[O-])o4)cc3oc-2c1,Enterococcus faecium,microbial growth,,24 h,MIC,> 32 µg/mL
CC(=O)N1CCN(c2ccc(OCC3COC(Cn4ccnc4)(c4ccc(Cl)cc4Cl)O3)cc2)CC1 (centres unmarked),Candida albicans,"microbial killing, broth dilution",58288,48 h,MFC,> 64 µM
OC(Cn1cncn1)(Cn1cncn1)c1ccc(F)cc1F,Candida albicans,"microbial growth, broth dilution",ATCC60193,,MIC,2 µg/mL
O=c1ccc2nc3ccc(O)cc3oc-2c1,Enterococcus faecium,microbial growth,,24 h,MIC,> 32 µg/mL
